# Test results taken from ChEMBL document CHEMBL5030529, “Rationally Modified Antimicrobial Peptides from the N-Terminal Domain of Human RNase 3 Show Exceptional Serum Stability” (J Med Chem, 2021).
# The source made the active and inactive calls. The calls are words filed in the database; no cut-off is given here. Square brackets hold non-standard residues; d marks the D form. Peptide text beside a SMILES is read from it. Orn = NCCC[C@H](N)C(=O)O
# Experiments:
# [1] = Stability in human serum assessed as half life by LC-MS analysis; type: ADME, cell-free
# Procedure, shortened: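 1 mM peptide stocks in water were mixed 1:1 (v/v) with human serum. Aliquots were taken at set times and digestion was stopped by acetonitrile precipitation. Serum proteins were removed by centrifugation, and intact peptide and fragments in the supernatant were analysed by LC–MS. Half-life values are the mean of three independent studies.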
# [2] = Retention time of the compound by HPLC analysis; type: physicochemical
# Procedure, shortened: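 Analytical RP-HPLC on a C18 column (4.6 × 50 mm, 3 μm) with a linear gradient of 0–60% acetonitrile (0.036% TFA) into water (0.045% TFA) over 15 min. Flow was 1 mL/min with UV detection at 220 nm.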
# Pseudomonas sp. = assay: Antimicrobial activity against Pseudomonas sp assessed as bacterial growth inhibition incubated in presence of serum for 24 hrs; type: functional
# Procedure, shortened: (§1)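 Broth microdilution in polypropylene plates in Mueller-Hinton medium, inoculum 5 × 10^5 CFU/mL, 37 °C for 24 h. […] MIC is the lowest peptide concentration with no growth. Values are the mean of three independent studies.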
# Salmonella enterica = assay: Antimicrobial activity against Salmonella enterica assessed as bacterial growth inhibition incubated in presence of serum for 24 hrs; type: functional; procedure, shortened: as §1
# Shigella flexneri = assay: Antimicrobial activity against Shigella flexneri assessed as bacterial growth inhibition incubated in presence of serum for 24 hrs; type: functional; procedure, shortened: as §1
# [3] = Hemolytic activity in horse RBC assessed as hemolysis at 250 uM relative to control; type: ADME, tissue-based, Equus caballus; details: erythrocyte
# Procedure, shortened: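 Horse erythrocytes were diluted 10-fold in PBS and washed by three spins at 800g. They were incubated with peptides for 4 h at 37 °C, and supernatant absorbance was read at 540 nm. Percent hemolysis is relative to total lysis with 1% Triton X-100. Values are the mean of three independent studies.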
# MRC5 = assay: Cytotoxicity against human MRC5 cells assessed as cell growth inhibition measured after 4 hrs by MTT assay; type: cell-based; details: MRC5, 4 h
# Procedure, shortened: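 MRC-5 fibroblasts were grown in MEMα with 10% FBS, seeded at 3 × 10^4 cells/well and left overnight to adhere. Cells were exposed to two-fold peptide serial dilutions for 4 h, then given medium with MTT at 0.4 mg/mL for 150 min. Formazan was dissolved in DMSO and read at 600 nm. Values are the mean of three independent studies.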
# Escherichia coli [4] = assay: Antimicrobial activity against clinical isolate Escherichia coli 116878 assessed as bacterial growth inhibition incubated in presence of serum for 24 hrs; type: functional; procedure, shortened: as §1
# Escherichia coli [5] = assay: Antimicrobial activity against clinical isolate Escherichia coli cf073 assessed as bacterial growth inhibition incubated in presence of serum for 24 hrs; type: functional; procedure, shortened: as §1
# Pseudomonas aeruginosa [6] = assay: Antimicrobial activity against clinical isolate Pseudomonas aeruginosa 827651 assessed as bacterial growth inhibition incubated in presence of serum for 24 hrs; type: functional; procedure, shortened: as §1
# Pseudomonas aeruginosa [7] = assay: Antimicrobial activity against clinical isolate Pseudomonas aeruginosa 827632 assessed as bacterial growth inhibition incubated in presence of serum for 24 hrs; type: functional; procedure, shortened: as §1
# Salmonella typhimurium [8] = assay: Antimicrobial activity against clinical isolate Salmonella typhimurium 324 assessed as bacterial growth inhibition incubated in presence of serum for 24 hrs; type: functional, Salmonella enterica subsp. enterica serovar Typhimurium; details: Salmonella enterica; procedure, shortened: as §1
# Salmonella typhimurium [9] = assay: Antimicrobial activity against clinical isolate Salmonella typhimurium 365 assessed as bacterial growth inhibition incubated in presence of serum for 24 hrs; type: functional, Salmonella enterica subsp. enterica serovar Typhimurium; details: Salmonella enterica; procedure, shortened: as §1
# Acinetobacter baumannii [10] = assay: Antimicrobial activity against clinical isolate Acinetobacter baumannii 3862 assessed as bacterial growth inhibition incubated in presence of serum for 24 hrs; type: functional; procedure, shortened: as §1
# Acinetobacter baumannii [11] = assay: Antimicrobial activity against clinical isolate Acinetobacter baumannii 3878 assessed as bacterial growth inhibition incubated in presence of serum for 24 hrs; type: functional; procedure, shortened: as §1
# Acinetobacter baumannii [12] = assay: Antimicrobial activity against clinical isolate Acinetobacter baumannii 3879 assessed as bacterial growth inhibition incubated in presence of serum for 24 hrs; type: functional; procedure, shortened: as §1
# Acinetobacter baumannii [13] = assay: Antimicrobial activity against clinical isolate Acinetobacter baumannii 3880 assessed as bacterial growth inhibition incubated in presence of serum for 24 hrs; type: functional; procedure, shortened: as §1
# Cell membrane [14] = assay: Induction of membrane depolarization in Escherichia coli at 0.4 uM incubated 20 to 30 mins under dark by Eclipse fluorescence spectrometry; type: subcellular; details: time 20-30 min
# Procedure, shortened: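 Exponential-phase E. coli (OD 0.2–0.4) was washed in 5 mM HEPES, 20 mM glucose, 100 mM KCl, pH 7.2, and resuspended to OD 0.05. DiSC3(5) was added at 0.4 μM final and equilibrated in the dark for 20–30 min to a stable baseline. Peptide was then added and dye release was followed by fluorescence at ex 625 nm / em 666 nm.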
# Cell membrane [15] = assay: Induction of membrane damage in Escherichia coli assessed as loss of membrane integrity by measuring blebs at 10 uM incubated for 2 hrs by Electron scanning microscopy; type: subcellular
# Procedure, shortened: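 E. coli was grown in LB at 37 °C to OD600 0.4 and exposed to 10 μM peptide for 2 h at room temperature. Cells were collected on 0.1 μm filters, fixed in 2.5% glutaraldehyde in cacodylate buffer pH 7.4 and post-fixed in 1% OsO4. Samples were dehydrated in ethanol, coated with gold–palladium and imaged at 15 kV.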
# Escherichia coli [16] = assay: Antimicrobial activity against Escherichia coli assessed as bacterial growth inhibition incubated for 24 hrs
# Acinetobacter baumannii [17] = assay: Antimicrobial activity against Acinetobacter baumannii assessed as bacterial growth inhibition incubated for 24 hrs
Compound,half-life [1],Retention_time [2],MIC (Pseudomonas sp.),MIC (Salmonella enterica),MIC (Shigella flexneri),Activity [3],IC50 (MRC5),MIC (Escherichia coli [4]),MIC (Escherichia coli [5]),MIC (Pseudomonas aeruginosa [6]),MIC (Pseudomonas aeruginosa [7]),MIC (Salmonella typhimurium [8]),MIC (Salmonella typhimurium [9]),MIC (Acinetobacter baumannii [10]),MIC (Acinetobacter baumannii [11]),MIC (Acinetobacter baumannii [12]),Activity (Cell membrane [14]),Activity (Cell membrane [15]),MIC (Escherichia coli [16]),MIC (Acinetobacter baumannii [17]),further results
H-RPFTRAQWFAIQHISPRTIAMRAINNYRWR-OH,12.3 min,8.9 min,1.56 µM,12.5 µM,3.13 µM,44%,23 µM,6.25 µM,3.13 µM,25 µM,12.5 µM,6.25 µM,6.25 µM,0.78 µM,1.56 µM,1.56 µM,Active,Active,1.56 µM,1.56 µM,MIC (Acinetobacter baumannii [13]): 1.56 µM
CC[C@H](C)[C@H](NC(=O)[C@H](CCCCN)NC(=O)[C@H](CCC(=O)O)NC(=O)[C@H](CCCCN)NC(=O)[C@H](CO)NC(=O)[C@H](CCCCN)NC(=O)[C@H](CCCNC(=N)N)NC(=O)[C@H](Cc1ccccc1)NC(=O)[C@H](Cc1ccccc1)NC(=O)[C@H](CC(=O)O)NC(=O)CNC(=O)[C@H](CC(C)C)NC(=O)[C@@H](N)CC(C)C)C(=O)NCC(=O)N[C@@H](CCCCN)C(=O)N[C@@H](CCC(=O)O)C(=O)N[C@@H](Cc1ccccc1)C(=O)N[C@@H](CCCCN)C(=O)N[C@@H](CCCNC(=N)N)C(=O)N[C@H](C(=O)N[C@H](C(=O)N[C@@H](CCC(N)=O)C(=O)N[C@@H](CCCNC(=N)N)C(=O)N[C@H](C(=O)N[C@@H](CCCCN)C(=O)N[C@@H](CC(=O)O)C(=O)N[C@@H](Cc1ccccc1)C(=O)N[C@@H](CC(C)C)C(=O)N[C@@H](CCCNC(=N)N)C(=O)N[C@@H](CC(N)=O)C(=O)N[C@@H](CC(C)C)C(=O)N[C@H](C(=O)N1CCC[C@H]1C(=O)N[C@@H](CCCNC(=N)N)C(=O)N[C@H](C(=O)N[C@@H](CCC(=O)O)C(=O)N[C@@H](CO)C(=O)O)[C@@H](C)O)C(C)C)[C@@H](C)CC)C(C)C)[C@@H](C)CC,,,,,,,,,,,,,,,,,Active,Active,,,
CC[C@H](C)[C@H](NC(=O)[C@H](C)NC(=O)[C@H](CCCN)NC(=O)[C@H](CCSC)NC(=O)[C@H](C)NC(=O)[C@@H](NC(=O)[C@@H](NC(=O)[C@H](CCCN)NC(=O)[C@@H]1CCCN1C(=O)[C@H](CO)NC(=O)[C@@H](NC(=O)[C@H](Cc1c[nH]cn1)NC(=O)[C@H](CCC(N)=O)NC(=O)[C@@H](NC(=O)[C@H](C)NC(=O)[C@H](Cc1ccccc1)NC(=O)[C@H](Cc1c[nH]c2ccccc12)NC(=O)[C@H](CCC(N)=O)NC(=O)[C@H](C)NC(=O)[C@H](CCCN)NC(=O)[C@@H](NC(=O)[C@@H](N)Cc1ccccc1)[C@@H](C)O)[C@@H](C)CC)[C@@H](C)CC)[C@@H](C)O)[C@@H](C)CC)C(=O)N[C@@H](CC(N)=O)C(=O)N[C@@H](CC(N)=O)C(=O)N[C@@H](Cc1ccc(O)cc1)C(=O)N[C@@H](CCCN)C(=O)N[C@@H](Cc1c[nH]c2ccccc12)C(=O)N[C@@H](CCCN)C(=O)O (H-FT[Orn]AQWFAIQHISP[Orn]TIAM[Orn]AINNY[Orn]W[Orn]-OH),> 480 min,10.8 min,25 µM,> 100 µM,50 µM,11%,> 300 µM,,,,,,,,,,,,25 µM,> 100 µM,
CC[C@H](C)[C@H](NC(=O)[C@H](C)NC(=O)[C@H](CCCN)NC(=O)[C@H](CCSC)NC(=O)[C@H](C)NC(=O)[C@@H](NC(=O)[C@@H](NC(=O)[C@H](CCCN)NC(=O)[C@@H]1CCCN1C(=O)[C@H](CO)NC(=O)[C@@H](NC(=O)[C@H](Cc1c[nH]cn1)NC(=O)[C@H](CCC(N)=O)NC(=O)[C@@H](NC(=O)[C@H](C)NC(=O)[C@H](Cc1ccccc1)NC(=O)[C@H](Cc1c[nH]c2ccccc12)NC(=O)[C@H](CCC(N)=O)NC(=O)[C@H](C)NC(=O)[C@H](CCCN)NC(=O)[C@@H](NC(=O)[C@H](Cc1ccccc1)NC(=O)[C@H]1CCCN1C(=O)[C@H](N)CCCN)[C@@H](C)O)[C@@H](C)CC)[C@@H](C)CC)[C@@H](C)O)[C@@H](C)CC)C(=O)N[C@@H](CC(N)=O)C(=O)N[C@@H](CC(N)=O)C(=O)N[C@@H](Cc1ccc(O)cc1)C(=O)N[C@@H](CCCN)C(=O)N[C@@H](Cc1c[nH]c2ccccc12)C(=O)N[C@@H](CCCN)C(=O)O,> 480 min,10.8 min,1.56 µM,25 µM,6.25 µM,3.6%,170 µM,6.25 µM,3.13 µM,100 µM,25 µM,25 µM,25 µM,0.78 µM,0.78 µM,1.56 µM,Active,Active,3.13 µM,6.25 µM,MIC (Acinetobacter baumannii [13]): 6.25 µM
CC[C@H](C)[C@H](NC(=O)[C@H](C)NC(=O)[C@H](CCCN)NC(=O)[C@H](CCSC)NC(=O)[C@H](C)NC(=O)[C@@H](NC(=O)[C@@H](NC(=O)[C@H](CCCN)NC(=O)[C@@H]1CCCN1C(=O)[C@H](CO)NC(=O)[C@@H](NC(=O)[C@H](Cc1c[nH]cn1)NC(=O)[C@H](CCC(N)=O)NC(=O)[C@@H](NC(=O)[C@H](C)NC(=O)[C@H](Cc1ccccc1)NC(=O)[C@H](Cc1c[nH]c2ccccc12)NC(=O)[C@H](CCC(N)=O)NC(=O)[C@H](C)NC(=O)[C@H](CCCN)NC(=O)[C@@H](NC(=O)[C@H](Cc1ccccc1)NC(=O)[C@@H]1CCCN1C(=O)[C@@H](N)CCCN)[C@@H](C)O)[C@@H](C)CC)[C@@H](C)CC)[C@@H](C)O)[C@@H](C)CC)C(=O)N[C@@H](CC(N)=O)C(=O)N[C@@H](CC(N)=O)C(=O)N[C@@H](Cc1ccc(O)cc1)C(=O)N[C@@H](CCCN)C(=O)N[C@@H](Cc1c[nH]c2ccccc12)C(=O)N[C@@H](CCCN)C(=O)O,29.1 min,8.4 min,6.25 µM,25 µM,12.5 µM,10%,113 µM,,,,,,,,,,Active,Active,6.25 µM,6.25 µM,
